According to paper PMC8653953 (Cancer chemotherapy and pharmacology, 2021):
Where two headings read alike, the source gives them in different places. Numbered stars: 1 amine (or outer) side, 2 acyl side, 3 side chain; on linkers, the order of the positions; unused ones are H or OH. Bridge positions count the residues as written; N and C are the ends. Square brackets hold non-standard residues; d marks the D form. Peptide text beside a SMILES is read from it. I, II: the chains in the order shown. Actinocin(9to1) = Cc1c2oc3c(C)ccc(C(=O)[*:1])c3nc-2c(C(=O)[*:2])c(N)c1=O; NMeV = CN[C@H](C(=O)O)C(C)C; Sar = CNCC(=O)O

Columns and labels:
patients <17 years old [1] = assay: Actinomycin-D target toxicities; assay type: in vivo, human; conditions: during the study
Summary of the method: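 Actinomycin-D given to patients in four age cohorts (<1, 1 to <3, 3 to <12, 12 to <17 years). Grade 3 ALT, AST, GGT elevation, sinusoidal obstructive syndrome, and grade 3 neutrophil or platelet decrease were reported weekly for 21 days after PK sampling. Only new-onset events or grade increases over baseline counted. Each toxicity was related to PK and demographics by univariate logistic regression, then backward-selection multivariate regression.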

[2] = assay type: in vivo, human
Summary of the method: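 Five 2.5 mL catheter samples (three-draw-flush) taken on one of two random schedules, 5 min to 48-168 h post-infusion. Sodium-heparin plasma was separated within 6 h and frozen. LC-MS/MS, LLOQ 0.5 ng/mL. Noncompartmental: k_z from the last 3 points; AUC by linear trapezoid plus Clast/k_z; CL = dose/AUC∞; Vz = dose/(k_z·AUC∞). Episodes were compared by paired two-sided t-test on log-transformed differences.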

patients <17 years old [3] = assay: Vincristine target toxicity; assay type: in vivo, human; conditions: greater than baseline; weekly for one month and monthly for 6 months from sampling
Summary of the method: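 Vincristine-treated patients in four age cohorts were graded for neuropathy by CTC v3 (before 10/1/10) or CTCAE 4.03. Assessed weekly for one month, then monthly for 6 months from PK sampling. Only new-onset events or grade increases over baseline after sampling counted. Incidence was related to PK parameters and demographics by univariate logistic regression, then backward-selection multivariate regression.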

[4] = patients (n = 17) with two episodes of sampling, ratio (95% CI), P=0.05

Row | half-life ([2]; all ages, n=52 patients, median, CV 60%) | Clearance ([2]; all ages, n=52 patients, median, CV 90%) | median AUC of the youngest group, lower than the oldest groups ([2]; children <1 year vs oldest groups, consistent with the difference in dose) | Clearance ([2]; all ages, n=132 patients, median, CV 67%) | half-life ([2]; all ages, n=132 patients, median, CV 73%) | AUC ([2]; all ages, n=132 patients, median, CV 98%) | clearance, ratio between two sampling episodes ([2]; patients (n = 17) with two episodes of sampling, ratio (95% CI), P=0.04) | CL/BSA, ratio between two sampling episodes [2, 4] | Vz/BSA, ratio between two sampling episodes [2, 4] | SMILES | sinusoidal obstructive syndrome (patients <17 years old [1]) | patients with grade 3 peripheral motor neuropathy (patients <17 years old [3]) | patients with grade 3 peripheral sensory neuropathy (patients <17 years old [3])
1 | 25 h | 4.6 L/hr/m^2 | approximately 50% | – | – | – | – | – | – | Cc1c2oc3c(C)ccc(C(=O)N[C@@H]4C(=O)N[C@H](C(C)C)C(=O)N5CCC[C@H]5C(=O)N(C)CC(=O)N(C)[C@@H](C(C)C)C(=O)O[C@@H]4C)c3nc-2c(C(=O)N[C@@H]2C(=O)N[C@H](C(C)C)C(=O)N3CCC[C@H]3C(=O)N(C)CC(=O)N(C)[C@@H](C(C)C)C(=O)O[C@@H]2C)c(N)c1=O [Actinomycin-D] (I: T[dV]P[Sar][NMeV] / II: T[dV]P[Sar][NMeV]; ester I:1-I:C, II:1-II:C; linker I:N-II:N via Actinocin(9to1)) | No participant experienced sinusoidal obstructive syndrome | – | –
2 | – | – | – | 17.2 L/hr/m^2 | 14.6 h | 78 ng·h/mL | 1.54 (1.03,2.31) | 1.50 (0.99–2.25) | 1.56 (0.99–2.46) | CC[C@]1(O)C[C@H]2CN(CCc3c([nH]c4ccccc34)[C@@](C(=O)OC)(c3cc4c(cc3OC)N(C=O)[C@H]3[C@@](O)(C(=O)OC)[C@H](OC(C)=O)[C@]5(CC)C=CCN6CC[C@]43[C@@H]65)C2)C1 [Vincristine] | – | four | four
